Assay results gathered from unrelated publications.
Each line is one published result; the experiments were not run side by side.
Effect on: metabolic stability
Host: mouse
Sample: liver microsomes

Compound | setting | microsomal CLint [µL/min/mg]
CC1(C)NC(=O)N(c2ccc(F)c(OC(F)(F)F)c2)C1=O | – | < 7
O=c1c2ccc(OCc3cccc(OC(F)(F)F)c3)cc2[nH]c2cc(F)cc(Cl)c12 | 1 µM, pH 7.4 | 7.26
Cc1[nH]c(C)c(S(=O)(=O)Nc2ccc(C(F)(F)F)c(Cl)c2Cl)c1C(=O)N1CCC(F)(F)C1 | – | 15.7
CC1(C(F)(F)F)NC(=O)N(c2ccc(F)c(C(F)(F)F)c2)C1=O (stereo not drawn) | – | < 7
CC(C)n1ncc2c(C(=O)NCC3(C)CNC3)cc(C3CC3)nc21 | – | < 9.6
CCN(CC)CCOc1ccc2c(=O)c3c([nH]c2c1)CCCC3 | 1 µM, pH 7.4 | 17.7
CC(C)c1cc(C(=O)NCCN2CCCC2)c2cnn(C(C)C)c2n1 | – | 49.1
O=C1NC2(CCS(=O)(=O)CC2)C(=O)N1c1ccc(F)c(C(F)(F)F)c1 | – | < 7
CCCN(CCC)CCNc1ccc2c(=O)c3c([nH]c2c1)CCCC3 | 1 µM, pH 7.4 | 81.9
CNCCNC(=O)c1cc(C(C)C)nc2c1cnn2C(C)C | – | 175
COc1ccc(Cn2cc(CO[C@@H]3O[C@H]4[C@H](OC[C@H]4O)[C@H]3O)nn2)cc1 | – | < 14.4
CCCN(CCC)CCCOc1ccc2c(=O)c3c([nH]c2c1)CCCC3 | 1 µM, pH 7.4 | 34.1
Cc1cc(N2C(=O)NC(C)(C)C2=O)cc(C(F)(F)F)n1 | – | 19
CC(C)(C)OC(=O)N1CCC(Oc2ccc3c(=O)c4c(F)cc(Cl)cc4[nH]c3c2)C1 (stereo not drawn) | 1 µM, pH 7.4 | 16.7
CC1(C)NC(=O)N(c2ccc(F)c(Br)c2)C1=O | – | 8
O=c1c2ccc(Oc3ccc(OC(F)(F)F)cc3)cc2[nH]c2cc(Cl)c(F)cc12 | 1 µM, pH 7.4 | 1.84
CC(C)n1ncc2c(C(=O)NCC3(F)CNC3)cc(C3CC3)nc21 | – | 19.8
CCS(=O)(=O)N1CCC2(CC1)NC(=O)N(c1ccc(F)c(C(F)(F)F)c1)C2=O | – | < 7
